Measured values as given in ChEMBL document CHEMBL1146554, “Antioxidative meroterpenoids from the brown alga Cystoseira crinita” (J Nat Prod, 2003).
≈ marks a conversion by molar mass, not a printed value. Calls of active or inactive are those of the source. The calls are words filed in the database; no cut-off is given here.

What was measured:
[Chlorella] fusca = Antimicrobial activity against 'Chlorella' fusca at 50 ug/disk by agar diffusion assay; format: functional, organism-based; conditions: Scenedesmus fuscus
Procedure, shortened: (§1)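 Agar diffusion assay with discs loaded at 50 µg/disk, run against the bacteria, fungi and the green microalga Chlorella fusca.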

Escherichia coli = experiment: Antimicrobial activity against Escherichia coli at 50 ug/disk by agar diffusion assay; format: functional, organism-based; procedure, shortened: as §1
[1] = test system: Radical scavenging activity; experiment: Antioxidant activity assessed as DPPH radical scavenging activity at 23 uM after 30 mins; format: functional
Procedure, shortened: (§2)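 Samples in EtOH (100 µL) mixed with 25 µL of 1 mM DPPH in EtOH plus 75 µL EtOH, then shaken briefly. Kept 30 min at room temperature in the dark. Absorbance read at 517 nm. % scavenging calculated against control, with blank and sample-blank corrections.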

[2] = test system: Radical scavenging activity; experiment: Antioxidant activity assessed as DPPH radical scavenging activity at 230 uM after 30 mins; format: functional; procedure, shortened: as §2
[3] = Antioxidant activity assessed as inhibition of FeSO4-induced lipid peroxidation at 164 uM by TBARS assay; format: functional
Procedure, shortened: (§3)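 Linolenic acid methyl ester oxidized under FeSO4 catalysis in 50 mM phosphate buffer pH 7.2 at 50 °C. BHT in ethanol added to stop further oxidation. TBARS developed with trichloroacetic and thiobarbituric acid, 60 °C for 30 min. Read A532 minus A600 background. % inhibition calculated versus uninhibited control, with blank and sample-blank corrections.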

[4] = Antioxidant activity assessed as inhibition of FeSO4-induced lipid peroxidation at 82 uM by TBARS assay; format: functional; procedure, shortened: as §3
Microbotryum violaceum = experiment: Antimicrobial activity against Microbotryum violaceum at 50 ug/disk by agar diffusion assay; format: functional, organism-based; procedure, shortened: as §1
[5] = test system: Radical scavenging activity; experiment: Antioxidant activity assessed as DPPH radical scavenging activity at 58 uM after 30 mins; format: functional; procedure, shortened: as §2
[6] = test system: Radical scavenging activity; experiment: Antioxidant activity assessed as DPPH radical scavenging activity at 6 uM after 30 mins; format: functional; procedure, shortened: as §2
[7] = Antioxidant activity assessed as inhibition of FeSO4-induced lipid peroxidation at 16 uM by TBARS assay; format: functional; procedure, shortened: as §3
MCF7 = experiment: Cytotoxicity against human MCF7 cells; format: functional
Procedure, shortened: (§4)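 Cytotoxicity tested on HM02 gastric adenocarcinoma, HepG2 hepatocellular carcinoma and MCF7 breast adenocarcinoma lines following NCI standards.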

[8] = Antioxidant activity assessed as inhibition of FeSO4-induced lipid peroxidation at 8 uM by TBARS assay; format: functional; procedure, shortened: as §3
[9] = Cytotoxicity against human HM02 cells; format: functional; procedure, shortened: as §4
[10] = test system: Radical scavenging activity; experiment: Antioxidant activity assessed as DPPH radical scavenging activity at 12 uM after 30 mins; format: functional; procedure, shortened: as §2
Priestia megaterium = experiment: Antimicrobial activity against Bacillus megaterium at 50 ug/disk by agar diffusion assay; format: functional, organism-based; procedure, shortened: as §1
[11] = test system: Aspergillus pseudoglaucus; experiment: Antimicrobial activity against Eurotium repens at 50 ug/disk by agar diffusion assay; format: functional, organism-based; procedure, shortened: as §1
HepG2 [12] = experiment: Cytotoxicity against human HepG2 cells; format: functional; procedure, shortened: as §4
[13] = test system: Radical scavenging activity; experiment: Antioxidant activity assessed as DPPH radical scavenging activity at 115 uM after 30 mins; format: functional; procedure, shortened: as §2
[14] = ABTS radical scavenging activity assessed as trolox equivalents by TEAC assay; format: physicochemical
Procedure, shortened: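 ABTS radical cation made by passing ABTS in PBS through manganese dioxide, then filtered (0.2 µm). Diluted in 5 mM PBS pH 7.4 to A734 0.700 and preincubated 2 h at room temperature. 1 mL radical mixed with 200 µL ethanolic sample, vortexed 30 s, centrifuged. A734 of lower phase read exactly 2 min after mixing. PBS and ethanol blanks included. Trolox standards used; value is mM Trolox equivalent to 1.0 mM compound.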

Mycotypha microspora = experiment: Antimicrobial activity against Mycotypha microspora at 50 ug/disk by agar diffusion assay; format: functional, organism-based; procedure, shortened: as §1
[15] = Superoxide radical scavenging activity assessed as trolox equivalents by photochemiluminescence assay
Procedure, shortened: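 Photochemiluminescence with luminol acting as photosensitizer and detection reagent, generating superoxide. Mix of 2.29 mL reagent 1 (solvent/diluent), 200 µL buffer reagent, 25 µL photosensitizer and 10 µL sample in ethanol or Trolox standard in water. Antioxidant capacity taken from the integral under the curve and expressed as Trolox equivalents.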

[16] = Antioxidant activity assessed as inhibition of FeSO4-induced lipid peroxidation at 33 uM by TBARS assay; format: functional; procedure, shortened: as §3
HepG2 [17] = experiment: Cytotoxicity against human HepG2 cells at 10 ug/ml; format: functional; conditions: read-out: GI
[18] = target: Human immunodeficiency virus type 1 reverse transcriptase (Human immunodeficiency virus 1) (UniProt Q72547); experiment: Inhibition of HIV1 reverse transcriptase at 66 ug/ml by ELISA
Procedure, shortened: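 HIV-1 RT activity inhibition measured by ELISA with the test compound at 66 µg/mL.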

| SMILES | Activity ([Chlorella] fusca) | Activity (Escherichia coli) | Activity [1] [%] | Activity [2] [%] | inhibition [3] [%] | inhibition [4] [%] | Activity (Microbotryum violaceum) | Activity [5] [%] | Activity [6] [%] | inhibition [7] [%] | GI50 (MCF7) [mg/L] | LC50 (MCF7) [mg/L] | TGI (MCF7) [mg/L] | inhibition [8] [%] | GI50 [9] [mg/L] | LC50 [9] [mg/L] | TGI [9] [mg/L] | Activity [10] [%] | Activity (Priestia megaterium) | Activity [11] | other results |
| --- | --- | --- | --- | --- | --- | --- | --- | --- | --- | --- | --- | --- | --- | --- | --- | --- | --- | --- | --- | --- | --- |
| C/C(=C\C(=O)C/C(C)=C/Cc1cc(O)cc(C)c1O)CC/C=C(\C)Cc1cc(C)co1 | inactive | inactive | 24.9 | 95.4 | 74.9 | 69.3 | inactive | 65.4 | 8 | 25.8 | 1.3 (≈ 3.08 µM) | 3.7 (≈ 8.76 µM) | 2.1 (≈ 4.97 µM) | 15.1 | 0.3 (≈ 0.71 µM) | 3.4 (≈ 8.05 µM) | 0.6 (≈ 1.42 µM) | 12.5 | inactive | inactive | GI50 (HepG2 [12]): 1.8 mg/L (≈ 4.26 µM); LC50 (HepG2 [12]): > 10 mg/L; TGI (HepG2 [12]): 4 mg/L (≈ 9.47 µM); Activity [13]: 95.2%; Activity [14]: 0.08 mmol/L; Activity (Mycotypha microspora): inactive; Activity [15]: 1.06 mmol/L; inhibition [16]: 41.2% |
| C/C(=C/CC/C(C)=C/CC/C(C)=C\C(=O)C/C(C)=C/Cc1cc(O)cc(C)c1O)CO | inactive | inactive | 31.2 | 96.7 | 73.4 | 69.8 | inactive | 80.1 | 9.1 | 18.3 | 1.8 (≈ 4.22 µM) | > 10 | 4 (≈ 9.38 µM) | 12 | 1.8 (≈ 4.22 µM) | > 10 | 6 (≈ 14.1 µM) | 15.2 | inactive | inactive | inhibition of growth at 10 µg/mL (HepG2 [17]): 87%; Activity [18]: inactive; GI50 (HepG2 [12]): 6.8 mg/L (≈ 15.9 µM); LC50 (HepG2 [12]): > 10 mg/L; TGI (HepG2 [12]): > 10 mg/L; Activity [13]: 96%; Activity [14]: 0.09 mmol/L; Activity (Mycotypha microspora): inactive; Activity [15]: 0.51 mmol/L; inhibition [16]: 31.5% |
| C/C(=C/C(=O)C/C(C)=C/Cc1cc(O)cc(C)c1O)CC/C=C(\C)Cc1cc(C)co1 | inactive | inactive | 22.1 | 95.8 | 74.6 | 66.6 | inactive | 56.7 | 5.9 | 25.2 | 0.9 (≈ 2.13 µM) | 3.6 (≈ 8.52 µM) | 1.7 (≈ 4.02 µM) | 16.4 | 0.9 (≈ 2.13 µM) | 4.6 (≈ 10.9 µM) | 2 (≈ 4.73 µM) | 11 | inactive | inactive | GI50 (HepG2 [12]): 1.7 mg/L (≈ 4.02 µM); LC50 (HepG2 [12]): > 10 mg/L; TGI (HepG2 [12]): 5 mg/L (≈ 11.8 µM); Activity [13]: 95.7%; Activity [14]: 0.28 mmol/L; Activity (Mycotypha microspora): inactive; Activity [15]: 0.79 mmol/L; inhibition [16]: 38.9% |
